# Assay results taken from ChEMBL document CHEMBL1255431, “Inhibitors of Leishmania GDP-mannose pyrophosphorylase identified by high-throughput screening of small-molecule chemical library” (Antimicrob Agents Chemother, 2010).
# The source made the active and inactive calls. The rule behind the calls is not given here.
# Key:
# Leishmania major [1] = assay: Antileishmanial activity Leishmania major V121 amastigotes; type: functional, organism-based
# Procedure, shortened: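 Ex vivo amastigotes purified from lesions of L. major-infected CBA nu/nu mice, resuspended in M199. Exposed 24 h to 2-fold dilutions from 100 μM to 49 nM. 10^6 parasites per well, in duplicate. Viability by CellTiter blue, read at 550 nm with 630 nm reference. IC50 against nontreated controls.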
# [2] = Inhibition of Leishmania major recombinant GDP-mannose pyrophosphorylase expressed in Escherichia coli […] by fluorescence assay
# Procedure, shortened: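 Recombinant His6-tagged L. major GDP-MP, expressed in E. coli BL21(DE3)pLysS and purified on Talon resin. Buffer: 25 mM Tris-HCl pH 7.5, 4 mM MgCl2, 150 mM NaCl, 0.02% Tween 20, 0.4 mg/ml OVA. Final 5 μM M-1-P and 1.3 μM GTP, with inorganic pyrophosphatase coupling. Pi detected by MDCC phosphate sensor, Ex430/Em480, read each minute for 10 min.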
# Leishmania major [3] = assay: Antileishmanial activity Leishmania major V121 promastigotes infected in mouse bone marrow-derived macrophage assessed as mild inhibition of cell invasion at 30 uM after 48 hrs by microscopy; type: functional, organism-based
# Leishmania major [4] = assay: Antileishmanial activity Leishmania major V121 amastigotes infected in mouse bone marrow-derived macrophage assessed as inhibition of parasite proliferation after 48 hrs by Giemsa staining; type: functional, organism-based
# Procedure, shortened: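 Intracellular proliferation format in mouse bone marrow-derived macrophages, with amastigotes used for infection. Infected cells on duplicate coverslips exposed to compound for 48 h, then washed, methanol-fixed and Giemsa-stained. Percentage of infected cells counted microscopically.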
# Leishmania major [5] = assay: Antileishmanial activity Leishmania major V121 promastigotes infected in mouse bone marrow-derived macrophage assessed as inhibition of cell invasion after 48 hrs by microscopy; type: functional, organism-based
# [6] = Cytotoxicity against HFF by Cell titer blue assay; type: cell-based; details: human, HFF cells
# Procedure, shortened: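 Primary human foreskin fibroblasts grown in DMEM with 10% HI-FBS, 37°C, 5% CO2. Compound toxicity measured by CellTiter blue viability, concentrations up to 100 μM.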
# Leishmania major [7] = assay: Antileishmanial activity Leishmania major V121 amastigotes infected in mouse bone marrow-derived macrophage assessed as complete inhibition of cell invasion at 30 uM after 48 hrs by microscopy; type: functional, organism-based
# [8] = Cytotoxicity against mouse bone marrow-derived macrophages at 30 uM after 48 hrs by Cell titer blue assay; type: cell-based; details: macrophage
# Leishmania major [9] = assay: Antileishmanial activity Leishmania major V121 amastigotes infected in mouse bone marrow-derived macrophage assessed as inhibition of cell invasion after 48 hrs by microscopy; type: functional, organism-based
# Leishmania major [10] = assay: Antileishmanial activity Leishmania major V121 amastigotes isolated from infected […] CBA nu/nu at 10 to 30 uM after 48 hrs by microscopy; type: functional, organism-based
# Leishmania major [11] = assay: Antileishmanial activity Leishmania major V121 amastigotes isolated from infected […] CBA nu/nu after 48 hrs by microscopy; type: functional, organism-based
# Leishmania major [12] = assay: Antileishmanial activity Leishmania major V121 promastigotes infected in mouse bone marrow-derived macrophage assessed as complete inhibition of cell invasion at 30 uM after 48 hrs by microscopy; type: functional, organism-based
# Leishmania major [13] = assay: Antileishmanial activity Leishmania major V121 amastigotes infected in mouse bone marrow-derived macrophage assessed as mild inhibition of cell invasion at 30 uM after 48 hrs by microscopy; type: functional, organism-based
# Leishmania major [14] = assay: Antileishmanial activity Leishmania major V121 amastigotes isolated from infected […] CBA nu/nu at 10 to 40 uM after 48 hrs by microscopy; type: functional, organism-based
# Leishmania major [15] = assay: Antileishmanial activity Leishmania major V121 promastigotes infected in mouse bone marrow-derived macrophage assessed as inhibition of cell invasion at 10 uM after 48 hrs by microscopy; type: functional, organism-based
IC50 (Leishmania major [1]),IC50 [2],SMILES,inhibition (Leishmania major [3]),IC50 (Leishmania major [4]),CC50 [6],further results
88.9 µM,1.37 µM,CCn1nc(C)cc1-c1nnc2sc(-c3ccc(C)cc3)nn12,Active,,> 100 µM,Activity [8]: Toxic
> 100 µM,7.28 µM,CCOC(=O)C/C(=N/O)c1nnn[nH]1,Active,,,
78 µM,0.49 µM,c1ccc2c(-c3cnc4n3CCS4)c[nH]c2c1,Active,> 30 µM,> 100 µM,inhibition (Leishmania major [7]): Active
62.3 µM,0.58 µM,CC(C)(C)c1ccc(CN2CCN(c3ccnc4cc(Cl)ccc34)CC2)cc1,,21.9 µM,> 100 µM,Activity (Leishmania major [11]): Active; inhibition (Leishmania major [12]): Active; inhibition (Leishmania major [4]): Dose-dependent effect; inhibition (Leishmania major [13]): Active; inhibition (Leishmania major [5]): Dose-dependent effect; inhibition (Leishmania major [9]): Dose-dependent effect; Activity (Leishmania major [14]): Active
> 100 µM,2.93 µM,Clc1ccc(C2=NN3C(c4ccccc4)=NNC3S2)c(Cl)c1 (stereo not given),Active,,,
25.1 µM,5.75 µM,Cc1ccc(N2NC(=O)/C(=C/c3cc4c(cc3Cl)OCO4)C2=O)cc1C,Active,> 30 µM,> 100 µM,
> 100 µM,2.98 µM,Fc1cccc(Cl)c1Cc1nn2c(-c3ccccc3)nnc2s1,Active,,,
> 100 µM,1.05 µM,CCn1nc(C)cc1-c1nnc2sc(Cc3c(F)cccc3Cl)nn12,Active,,,
73.4 µM,4.12 µM,CN(C)Cc1c(O)ccc2c(=O)c(-c3cnn(-c4ccccc4)c3)coc12,Active,> 30 µM,> 100 µM,
> 100 µM,4.45 µM,COc1ccc(-c2nnc3sc(-c4ccc(F)cc4)nn23)cc1,Active,,,
90.7 µM,10.7 µM,Cc1ccc(/C=C2/C(=O)NN(c3ccc(F)cc3)C2=O)o1,Active,> 30 µM,> 100 µM,

# More lines, now with the values behind:
SMILES,IC50 (Leishmania major [1]),IC50 [2],inhibition (Leishmania major [3]),IC50 (Leishmania major [4]),CC50 [6],further results
COc1ccc2c(=O)c(C(=O)O)csc2c1,> 100 µM,8.25 µM,Active,,,
Cc1ccccc1Cc1nnc2sc(-c3ccc(Cl)cc3)nn12,> 100 µM,1.09 µM,Active,,,
Clc1ccc2c(N3CCN(Cc4ccc(-c5ccccc5)cc4)CC3)ccnc2c1,32.6 µM,,Active,11.7 µM,> 100 µM,"IC50 (Leishmania major [5]; V121, 48 h): 17.6 µM"
COC(=O)c1c(O)c(C#N)c2n(c1=O)CCc1cc(OC)c(OC)cc1-2,52.6 µM,2.44 µM,Active,> 30 µM,> 100 µM,inhibition (Leishmania major [7]): Active
Cc1ccc2[nH]c(CCC3CCCCC3)nc2c1,23.7 µM,1.56 µM,Active,,> 100 µM,Activity [8]: Toxic
CN1CCN(c2ccnc3cc(Cl)ccc23)CC1,> 100 µM,,Active,,,
COc1ccc(-c2csc3c2C2=NCCN2C=N3)cc1OC,> 100 µM,7.54 µM,Active,,,
Clc1ccc2c(N3CCN(Cc4ccccc4)CC3)ccnc2c1,62.2 µM,,Active,> 30 µM,,inhibition (Leishmania major [5]): Dose-dependent effect; inhibition (Leishmania major [9]): Dose-dependent effect; Activity (Leishmania major [10]): Active
COc1ccc(CCC2=Nc3ccccc3S(=O)(=O)N2)cc1,,5.31 µM,Active,,,
CCCc1cc(-c2nn3c(-c4ccccc4)nnc3s2)n(CC)n1,> 100 µM,1.26 µM,Active,,,
CCc1nnc(N2C(=O)C3C4C=CC(C4)C3C2=O)s1 (stereo not given),> 100 µM,3.53 µM,Active,,,
Cc1ccc2c(n1)[nH]c1ccccc12,96.8 µM,5.53 µM,Active,> 30 µM,> 100 µM,
Cc1cc(C)nc(SCc2nn3c(-c4ccccc4)nnc3s2)n1,> 100 µM,3.95 µM,Active,,,
C[C@@H]1[C@H](O)[C@@H](C)/C=C/C=C/C=C/C=C/C=C/C=C/C=C/[C@H](O[C@@H]2O[C@H](C)[C@@H](O)[C@H](N)[C@@H]2O)C[C@@H]2O[C@](O)(C[C@@H](O)C[C@@H](O)[C@H](O)CC[C@@H](O)C[C@@H](O)CC(=O)O[C@H]1C)C[C@H](O)[C@H]2C(=O)O [AMPHOTERICIN B],1.6 µM,,,0.5 µM,,
Cc1ccc(C(=O)N2CCN(c3ccnc4cc(Cl)ccc34)CC2)cc1,70.6 µM,,Active,> 30 µM,,inhibition (Leishmania major [15]): inactive; inhibition (Leishmania major [5]): Dose-dependent effect; inhibition (Leishmania major [9]): Dose-dependent effect; Activity (Leishmania major [10]): Active
